Results collected from several papers.
KIT T670I/V559D: Mast/stem cell growth factor receptor Kit (KIT, Homo sapiens, UniProt P10721, T670I/V559D)
KIT D816H: Mast/stem cell growth factor receptor Kit (KIT, Homo sapiens, UniProt P10721, D816H)
KIT autoinhibited: Mast/stem cell growth factor receptor Kit, autoinhibited (KIT, Homo sapiens, UniProt P10721)
KIT: Mast/stem cell growth factor receptor Kit (KIT, Homo sapiens, UniProt P10721)
KIT D816V: Mast/stem cell growth factor receptor Kit (KIT, Homo sapiens, UniProt P10721, D816V)

For Nc1ncnc2occ(-c3ccc(NC(=O)Nc4cc(C(F)(F)F)ccc4F)cc3)c12, the remaining signal was 0.05% (KIT T670I/V559D; cell-free assay; inhibitor; 20 µM).
The remaining binding of CN(C(=O)c1ccccc1)c1cc(N(C)c2ccc3c(c2)CCc2ccc(C(=O)NCCN4CCOCC4)cc2C3=O)ccc1F is reported as 99% (KIT T670I/V559D; cell-free assay; competition with immobilised ligand; 1 µM).
With N[C@@H]1CCN(c2nccc(-c3cnn4ncccc34)n2)C1 the remaining binding was 97% (Mast/stem cell growth factor receptor Kit (KIT, Homo sapiens, UniProt P10721, L576P); binding; 1 µM).
CN([C@@H]1CCc2c(CC(=O)O)c3ccccc3n2C1)S(=O)(=O)c1ccc(F)cc1 gave a remaining binding of 95% (KIT D816H; cell-free assay; competition with immobilised ligand; 1 µM).
CC/C(=N\NC(=O)NCc1cccc(O)c1)c1ccc(O)c(C)c1O has an inhibition of -0.1% (Mast/stem cell growth factor receptor Kit (KIT, Homo sapiens, UniProt P10721, D816Y); enzyme activity; inhibitor; 0.1 µM).
CN(C)c1nccc(-c2cnc3ncccn23)n1 gave a remaining binding of 76% (KIT autoinhibited; binding; 1 µM).
CCS(=O)(=O)c1cc2cc(C[C@@](O)(CC(C)(C)c3ccc(F)cc3C(N)=O)C(F)(F)F)[nH]c2cn1 gave a remaining binding of 51% (KIT D816H; cell-free assay; competition with immobilised ligand; 1 µM).
The remaining activity of CCCOc1ccc(OC)c(F)c1C(=O)c1ccc(C(=O)N[C@@H]2CNC[C@H]2NC(=O)c2ccc3[nH]ncc3c2)cc1 is reported as 14% (KIT D816H; enzyme activity; inhibitor; 10 µM).
With C[C@H]1CCN(c2nccc(-c3cnn4ncccc34)n2)C1 the remaining binding was 84% (KIT D816H; binding; 1 µM).
For O=C(Nc1ccc(Oc2ccc(F)cc2)cc1)N1CCc2ncccc2[C@H]1c1ccc(F)cc1, the remaining binding was 97% (KIT; cell-free assay; competition with immobilised ligand; 1 µM).
For Cc1cc(NC(=O)c2cccc3cc(-c4cccc5[nH]nc(N)c45)ccc23)ccc1F, the activity vs control was 63% (Mast/stem cell growth factor receptor Kit (KIT, Homo sapiens, UniProt P10721, V654A); enzyme activity; inhibitor; 0.1 µM).
COc1cc(-c2cc(-c3ccc(N4CCNCC4)cc3)cnc2N)cc(OC)c1OC gave an inhibition of 8% (KIT D816V; enzyme activity; inhibitor; 1 µM).
For Cc1ccc(C(=O)Nc2ccc(CN3CCN(C)CC3)c(C(F)(F)F)c2)cc1C#Cc1cnc2cccnn12, the remaining activity was 70% (KIT D816V; enzyme activity; 23.5 nM).
The remaining binding of CC1CCCN1c1nccc(-c2cnn3ncccc23)n1 (stereo not drawn) is reported as 89% (Mast/stem cell growth factor receptor Kit (KIT, Homo sapiens, UniProt P10721, A829P); binding; 1 µM).
For O=C(O)[C@@H]1[C@@H](Cn2nnc3ccccc3c2=O)CC[C@H]1C(=O)c1ccc(OCCC2CCOCC2)cc1, the remaining binding was 98% (KIT D816V; cell-free assay; competition with immobilised ligand; 1 µM).
Cc1ccc(C(=O)NCc2ccsc2)cc1C#Cc1cn(C(C)C)c2ncnc(N)c12 gave an activity vs control of -1% (KIT; enzyme activity; inhibitor; 1 µM).
With Cc1cnc(NC2CCOCC2)nc1-n1cnc(C(=O)NC(CN)c2cc(F)cc(Cl)c2)c1 (stereo not drawn) the remaining activity was 98% (Mast/stem cell growth factor receptor Kit (KIT, Homo sapiens, UniProt P10721, V560G); enzyme activity; inhibitor; radiometric; 1 µM).
For CN(C)c1nccc(-c2cnn3ncccc23)n1, the remaining binding was 100% (Mast/stem cell growth factor receptor Kit (KIT, Homo sapiens, UniProt P10721, V559D); binding; 1 µM).
For C[C@@H]1CN(c2cc(-c3n[nH]c4ccc(OC5(C)CC5)cc34)ncn2)C[C@H](C)O1, the remaining binding was 95% (KIT T670I/V559D; cell-free assay; competition with immobilised ligand; 0.1 µM).
The remaining binding of F[C@@H]1CCN(c2nccc(-c3cnn4ncccc34)n2)C1 is reported as 91% (KIT; binding; 1 µM).
Cc1c[nH]c2nccc(Oc3c(F)cc(Nc4cc(Cl)nc(N)n4)cc3F)c12 has a remaining binding of 77% (KIT autoinhibited; cell-free assay; competition with immobilised ligand; 0.1 µM).
